# Reference: ChEMBL document CHEMBL1136777, “Synthesis, anticancer activity, and inhibition of tubulin polymerization by conformationally restricted analogues of lavendustin A” (J Med Chem, 2003)
# Legend:
# [1] = system: SF-539; assay: Antiproliferative activity against human CNS SF-539 cell line; format: functional
# In short: (§1)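 Adherent lines grown in RPMI 1640 with 5% fetal bovine serum and 2 mM L-glutamine, plated at 5000–40 000 cells/well and preincubated 24 h. Five drug concentrations were added for 48 h at 37 °C. Cells were fixed with cold TCA (10% final), stained with sulforhodamine B, and read at 515 nm. GI50 is the concentration giving 50% reduction in net protein increase relative to time-zero wells.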
# [2] = system: HCT-116; assay: Antiproliferative activity against human colon HCT116 cell line; format: functional; in short: as §1
# [3] = system: CCRF-CEM; assay: Antiproliferative activity against human leukemia CCRF-CEM cell line; format: functional
# In short: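 Suspension leukemia line grown in RPMI 1640 with 5% fetal bovine serum and 2 mM L-glutamine and preincubated 24 h. Drug was given at five concentrations for 48 h at 37 °C. Settled cells were fixed with 80% TCA (16% final), stained with sulforhodamine B, and read at 515 nm. GI50 was set at 50% reduction in net protein increase versus time-zero wells.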
# [4] = system: HOP-62; assay: Antiproliferative activity against human lung HOP-62 cell line; format: functional; in short: as §1
# [5] = system: UACC-62; assay: Antiproliferative activity against human melanoma UACC-62 cell line; format: functional; in short: as §1
# [6] = system: SN12C; assay: Antiproliferative activity against human renal SN12C cell line; format: functional; in short: as §1
# [7] = system: DU-145; assay: Antiproliferative activity against human prostate DU-145 cell line; format: functional; in short: as §1
# [8] = Mean graph midpoint for growth inhibition of all human cancer cells was determined; format: functional, Cancer cell lines; parameters: unit: µM
# In short: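 Average of GI50 values over about 55 cell lines from the 48-h sulforhodamine B growth assay. Test range was 10^-4 to 10^-8 M, and values beyond it were set to those limits. Compounds with a first MGM of 10 μM or less were tested a second time and a standard deviation was calculated.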
# [9] = target: Tubulin (Bos taurus, UniProt Q6B856+Q862F3); assay: Inhibition of tubulin polymerization was determined at 1.2 mg/mL concentration; format: functional
# Chain of Tubulin (Q6B856 whole entry): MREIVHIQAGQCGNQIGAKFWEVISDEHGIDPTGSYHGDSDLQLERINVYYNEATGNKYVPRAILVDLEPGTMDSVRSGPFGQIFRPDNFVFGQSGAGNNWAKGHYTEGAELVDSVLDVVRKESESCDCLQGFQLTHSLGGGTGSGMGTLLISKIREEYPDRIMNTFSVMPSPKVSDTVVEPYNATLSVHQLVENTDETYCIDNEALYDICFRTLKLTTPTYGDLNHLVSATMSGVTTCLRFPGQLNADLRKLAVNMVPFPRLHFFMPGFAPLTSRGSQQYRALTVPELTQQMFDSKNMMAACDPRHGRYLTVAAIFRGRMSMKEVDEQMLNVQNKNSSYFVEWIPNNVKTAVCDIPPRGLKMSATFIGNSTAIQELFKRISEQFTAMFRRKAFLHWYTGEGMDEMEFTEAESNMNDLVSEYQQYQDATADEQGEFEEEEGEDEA
# Chain of Tubulin (Q862F3 whole entry): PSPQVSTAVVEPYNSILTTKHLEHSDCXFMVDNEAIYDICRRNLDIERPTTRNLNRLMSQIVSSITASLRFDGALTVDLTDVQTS
# [10] = system: OVCAR-3; assay: Antiproliferative activity against human ovarian OVCAR-3 cell line; format: functional; in short: as §1
# [11] = system: MDA-MB-435 (Homo sapiens); assay: Antiproliferative activity against human breast MDA-MB-435 cell line
GI50 [2],GI50 [3],GI50 [7],IC50 [9],GI50 [10],GI50 [11],SMILES,GI50 [1],GI50 [4],GI50 [5],GI50 [6],MGM [8]
1.9 µM,1.8 µM,11 µM,2.9 µM,2.7 µM,3.8 µM,O=C(NCCc1ccc(F)cc1)c1cc(/C=C/c2cc(O)ccc2O)ccc1O,2.2 µM,8.8 µM,2.1 µM,5.6 µM,3.5
37.7 µM,36.8 µM,43.6 µM,> 40 µM,13.6 µM,> 100 µM,COC(=O)c1cc(C#Cc2cc(OC)ccc2OC)ccc1OC,81.1 µM,–,29.3 µM,37.9 µM,30.9
12.5 µM,–,14.5 µM,5.5 µM,4.4 µM,3.9 µM,O=C(NCCc1ccccc1)c1cc(CCc2cc(O)ccc2O)ccc1O,–,13.9 µM,11 µM,49.8 µM,6.4
9.2 µM,0.29 µM,18 µM,6.4 µM,11 µM,13 µM,O=C(NCCc1ccc(F)cc1)c1cc(NCc2cc(O)ccc2O)ccc1O,9.2 µM,12 µM,7.8 µM,7.7 µM,0.35
3.6 µM,5.1 µM,7.4 µM,6.2 µM,2.4 µM,3.2 µM,CCCCCCNC(=O)c1cc(CCc2cc(O)ccc2O)ccc1O,2.2 µM,7.4 µM,3.3 µM,2.2 µM,4.4
1.8 µM,2.1 µM,10.1 µM,4 µM,2.9 µM,4 µM,O=C(NCCc1ccccc1)c1cc(/C=C/c2cc(O)ccc2O)ccc1O,2.4 µM,9.3 µM,2 µM,5.1 µM,3.8
3.8 µM,3.4 µM,> 100 µM,> 40 µM,4.2 µM,2.1 µM,COc1ccc(OC)c(/C=C\c2ccc(OC)c(C(=O)NCCc3ccc(F)cc3)c2)c1,5.9 µM,8.1 µM,3.5 µM,6.4 µM,4.5
5.3 µM,3.2 µM,4.2 µM,1.4 µM,3.2 µM,0.5 µM,COc1ccc(OC)c(CCc2ccc(O)c(C(=O)NCCc3ccc(F)cc3)c2)c1,3.2 µM,15 µM,6.6 µM,15.8 µM,6.9
21.1 µM,24.7 µM,45.6 µM,> 40 µM,16.1 µM,10.3 µM,CCCCCCNC(=O)c1cc(/C=C\c2cc(OC)ccc2OC)ccc1OC,23.6 µM,31.9 µM,25 µM,63.1 µM,16.6
3.9 µM,1.2 µM,10.5 µM,4.2 µM,1.7 µM,4.5 µM,CCCCCCNC(=O)c1cc(/C=C\c2cc(O)ccc2O)ccc1O,3.3 µM,8.3 µM,5.8 µM,11.6 µM,4.1
–,–,–,5 µM,–,–,CCCCCCNC(=O)c1cc(/C=C/c2cc(O)ccc2O)ccc1O,–,–,–,–,–
3.8 µM,1.3 µM,15.2 µM,4.2 µM,2.1 µM,12.9 µM,O=C(NCCc1ccc(F)cc1)c1cc(/C=C\c2cc(O)ccc2O)ccc1O,3.8 µM,6.3 µM,2.3 µM,4 µM,3.5
4.7 µM,4.7 µM,> 100 µM,> 40 µM,–,1.2 µM,COc1ccc(OC)c(C#Cc2ccc(OC)c(C(=O)NCCc3ccc(F)cc3)c2)c1,–,4.9 µM,6 µM,> 100 µM,11.5
10.5 µM,0.3 µM,12.7 µM,3.7 µM,2.8 µM,2.9 µM,O=C(NCCc1ccccc1)c1cc(C#Cc2cc(O)ccc2O)ccc1O,9.6 µM,10.3 µM,1.9 µM,5.7 µM,3.8
6.9 µM,7.9 µM,> 100 µM,> 40 µM,> 100 µM,> 100 µM,CCCCCCNC(=O)c1cc(C#Cc2cc(OC)ccc2OC)ccc1OC,> 100 µM,11.8 µM,56.8 µM,> 100 µM,31.6
4 µM,2.4 µM,1.7 µM,1.4 µM,1.4 µM,0.6 µM,COc1ccc(OC)c(CC(=O)c2ccc(O)c(C(=O)NCCc3ccc(F)cc3)c2)c1,–,1.5 µM,4 µM,4.3 µM,3.6
3.5 µM,0.2 µM,1.8 µM,5.4 µM,1 µM,1.7 µM,O=C(NCCc1ccccc1)c1cc(/C=C\c2cc(O)ccc2O)ccc1O,1.6 µM,3 µM,2.1 µM,6.8 µM,1.4
12 µM,–,> 100 µM,> 40 µM,6.7 µM,2.5 µM,COc1ccc(OC)c(C#Cc2ccc(OC)c(C(=O)NCCc3ccccc3)c2)c1,> 100 µM,> 100 µM,24.4 µM,> 100 µM,40.7
32.3 µM,55 µM,26.9 µM,> 40 µM,24.4 µM,8.8 µM,COc1ccc(OC)c(C#Cc2ccc(OC)c(C(=O)O)c2)c1,38.5 µM,25.6 µM,22.6 µM,38.2 µM,18.6
1 µM,0.4 µM,8 µM,9.7 µM,1 µM,2.3 µM,O=C(NCCc1ccc(F)cc1)c1cc(CCc2cc(O)ccc2O)ccc1O,1.8 µM,2.6 µM,2.8 µM,2.1 µM,2.8
47.3 µM,12.3 µM,> 100 µM,> 40 µM,5 µM,3 µM,COc1ccc(OC)c(/C=C\c2ccc(OC)c(C(=O)NCCc3ccccc3)c2)c1,> 100 µM,> 100 µM,16.4 µM,> 100 µM,38.9

SMILES,GI50 [2],GI50 [3],GI50 [7],IC50 [9],GI50 [10],GI50 [11],GI50 [1],GI50 [4],GI50 [5],GI50 [6],MGM [8]
COC(=O)c1cc(/C=C\c2cc(OC)ccc2OC)ccc1OC,20.1 µM,–,18.1 µM,> 40 µM,4.9 µM,10.9 µM,10.6 µM,32.9 µM,14.8 µM,30.2 µM,15.5
